# Screens from PubChem.
# A selection: hits, their analogues and other compounds. The true share with any hit is near 4.7%.
# KCC2 mod: KCC2 cotransporter modulators, thallium flux, primary screen, cell-based, HEK293 KCC2, FluoZin-2 fluorescence, MLSMR. Solute carrier family 12 member 5 (Homo sapiens), Q9H2X9. KCC2 cells, thallium flux FluoZin-2 fluorescence. B-score of Tl+ flux slope (higher = more flux/activation; lower = inhibition) at 10 µM. 190,000 tested, 2.2% active;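 active means thallium flux slope and its plate-corrected score both differing from the plate sample mean at a set confidence after two filtering rounds, in either direction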;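 further: slope of fluorescence scaled to starting intensity during 10 to 20 s after thallium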
# RGS4 act: RGS4 potentiators or activators, primary screen, cell-based, HEK293 M3R inducible RGS4, calcium flux. carbachol calcium flux Fluo4; active compounds read low. B-score at 10 µM. 310,000 tested, 0.92% active;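 active means B-score of the integrated calcium signal more than 4 SD below the library mean, with starting fluorescence not abnormally high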;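 further: negative B-score means reduced calcium response which marks RGS4 activation or potentiation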
#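 test system = M3R-expressing HEK293 line, RGS4 induced by doxycycline | probe or stimulus = carbachol at ECmax as muscarinic agonist stimulus | timing = dye loading 30 min 37 °C, buffer rest 30 min RT | signal = calcium dye Fluo4 fluorescence | evaluation = B score from integrated fluorescence ratio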
# MrgX1 agonist: agonists of human MrgX1 receptor, primary screen, HEK293 cells, Fluo-4 calcium flux; 310,000 tested, 0.44% active; Fluo-4 calcium fluorescence, agonist mode; active compounds read high; Mas-related G-protein coupled receptor member X1 (Homo sapiens), Q96LB2; B-score at 10 µM;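 active means calcium response B-score plate-corrected fluorescence ratio at least 3 library SD, with starting fluorescence B-score inside 5 SD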
# Target sequence (Q96LB2 whole entry, looked up): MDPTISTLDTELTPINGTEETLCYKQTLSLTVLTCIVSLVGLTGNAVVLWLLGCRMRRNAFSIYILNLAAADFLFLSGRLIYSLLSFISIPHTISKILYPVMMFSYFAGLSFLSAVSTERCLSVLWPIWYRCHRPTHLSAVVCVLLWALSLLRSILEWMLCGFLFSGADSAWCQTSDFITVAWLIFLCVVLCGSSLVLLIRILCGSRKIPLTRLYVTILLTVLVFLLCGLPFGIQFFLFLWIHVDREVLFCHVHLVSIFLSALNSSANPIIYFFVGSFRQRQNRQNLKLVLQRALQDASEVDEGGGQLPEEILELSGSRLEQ
#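 Test system: HEK293 cells stably expressing human MrgX1 receptor; amount: 15,000 cells per well; doses: compound delivered in addition one of three; times: overnight plating before 1 h dye loading; detection: Fluo-4 NW calcium-flux fluorescence, kinetic read; read-out basis: B-scored fluorescence response ratio; controls: positive and negative controls per plate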
# RGS4 inh: RGS4 inhibitors, primary screen, cell-based, HEK293 M3R inducible RGS4, calcium flux; B-score at 10 µM; 310,000 tested, 0.45% active; Fluo-4 calcium flux; active compounds read high; triggered by carbachol at its EC20;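 active means B-score, a plate-corrected calcium signal, over three deviations above library mean, with baseline fluorescence within five deviations of library mean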;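 further: RGS4 expression induced by doxycycline in cells with stable M3 receptor; B-score is computed from the integrated fluorescence ratio over baseline after carbachol; higher B-score means a larger calcium signal and so more RGS4 inhibition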
# Target sequence (P49798 whole entry, looked up): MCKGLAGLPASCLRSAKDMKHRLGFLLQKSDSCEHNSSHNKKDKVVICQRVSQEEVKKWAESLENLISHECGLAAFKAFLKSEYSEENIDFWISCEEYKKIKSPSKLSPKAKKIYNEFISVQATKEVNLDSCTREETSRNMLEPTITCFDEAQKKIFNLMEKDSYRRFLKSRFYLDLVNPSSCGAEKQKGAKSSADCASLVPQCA
# MrgX1 allo act: positive allosteric modulators of MrgX1, primary screen, HEK293 cells, Fluo-4 calcium flux. Mas-related G-protein coupled receptor member X1 (Homo sapiens), Q96LB2. FDSS; active compounds read high. B-score at 10 µM. 310,000 tested, 0.63% active. AID 588675, 2011;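 active means plate-corrected calcium response at least 3 library SD above typical, normal starting fluorescence, not activating the receptor alone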;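 further: compound read alongside a low EC10 to EC30 dose of BAM8-22 agonist; peak minus trough fluorescence over baseline measured at the second addition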
# MrgX1 antagonist: antagonists of human MrgX1 receptor, primary screen, HEK293 cells, Fluo-4 calcium flux. Mas-related G-protein coupled receptor member X1 (Homo sapiens), Q96LB2. B-score at 10 µM. AID 588676, 2011. BAM8-22 antagonism; active compounds read low. 310,000 tested, 1.3% active;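 active means calcium-response B-score plate-corrected more than 3 library SD below zero, starting fluorescence within 5 deviations, no agonist response on first addition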;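 further: peak minus trough fluorescence over baseline after final BAM8-22 challenge near maximal dose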
# KCC2 secondary: KCC2 modulators in sodium-free buffer, confirmation, cell-based, HEK293 KCC2, thallium flux, secondary assay; shares compounds with KCC2 mod; FluoZin2 fluorescence; active compounds read high; normalised thallium flux (F/F0 slope) at 10 µM; 3,700 tested, 15% active; AID 1713, 2009;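 active means thallium flux slope above the same plate's solvent-only control mean plus 3 SD; inconclusive means the two replicate wells disagree; inactive means no significant difference from solvent-only control wells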
# KCC2 bumet counter: thallium flux persisting under bumetanide in KCC2 cells, confirmation, counter-screen for KCC2 modulator project, cell-based, HEK293 KCC2, FluoZin2, secondary assay 3. AID 1714, 2009. shares compounds with KCC2 mod. normalized thallium flux at 10 µM. 3,700 tested, 49% active. HEK293-KCC2 + bumetanide/ouabain; active compounds read high;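 active means thallium entry rate above the same plate's blocked-transporter control wells by more than 3 SD; inconclusive means the two repeat wells disagree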;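 further: raw slope of fluorescence over initial fluorescence between 10 and 20 s after thallium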
# KCC2 secondary2: KCC2 modulators without ouabain present, confirmation, cell-based, HEK293 KCC2, thallium flux, FluoZin2, secondary assay 2. shares compounds with KCC2 mod. thallium flux FluoZin2 fluorescence; actives lie on both sides; F/F0 rise rate, 10–20 s post-thallium. normalized thallium flux at 10 µM. 3,700 tested, 23% active. AID 1715, 2009;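 active means thallium flux slope more than 3 SD above or below the plate's solvent-only control mean, mostly below; inconclusive means the two repeat wells disagreed; inactive means no significant shift from solvent-only controls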
# HEK counter1: thallium flux modulation in parental HEK cells, confirmation, counter-screen for KCC2 modulator project, cell-based, counterscreen 1 | shares compounds with KCC2 mod | HEK293 parental cells, thallium flux FluoZin2, ouabain; baseline-ratio fluorescence slope, 10–20 s after thallium | thallium flux rate (normalised fluorescence) at 10 µM | 3,700 tested, 46% active;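 active means thallium flux rate significantly above the same plate's solvent-only control wells, beyond their mean plus 3 SD; inconclusive means the two replicate wells gave conflicting results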
# KCC2 ouabain: KCC2 inhibitors and activators, ouabain retest, confirmation, HEK-KCC2 cells | shares compounds with KCC2 mod | HEK293-KCC2, thallium flux FluoZin2 fluorescence; bidirectional: low = inhibitor, high = activator | raw Tl+ flux slope (below DMSO = inhibition, above = activation) at 10 µM | 3,700 tested, 48% active | AID 1717, 2009;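 active means thallium flux slope beyond 3 SD from same-plate DMSO control mean in most replicates, usually higher, sometimes lower; inconclusive means repeat tests gave conflicting results; inactive means no significant difference from controls in most replicates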;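 further: slope of initial-normalized fluorescence between seconds 10 and 20 after thallium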
# HEK counter2: native HEK Tl+ uptake effects, second counter-screen – HEK cells, counterscreen 2, counter-screen for KCC2 modulator project, confirmation; shares compounds with KCC2 mod; HEK293 parental, thallium flux FluoZin-2 fluorescence slope; thallium flux slope at 10 µM; 3,700 tested, 33% active; AID 1718, 2009;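 active means thallium flux slope above the same plate's solvent-control mean plus 3 SD in both duplicate wells; inconclusive means duplicate wells that disagreed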;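 further: run without ouabain in cells lacking the KCC2 cotransporter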
# Numbers stand for hits; – = inactive; ? = inconclusive; · = no result given.
SMILES,KCC2 mod,RGS4 act,MrgX1 agonist,RGS4 inh,MrgX1 allo act,MrgX1 antagonist,KCC2 secondary,KCC2 bumet counter,KCC2 secondary2,HEK counter1,KCC2 ouabain,HEK counter2
S=c1[nH]nc(-c2cc(-c3ccccn3)nc3ccccc23)o1,–,–,–,–,–,–,·,·,·,·,·,·
Cc1ccc(/C=C2\SC(=S)N(/N=C/c3cc([N+](=O)[O-])ccc3O)C2=O)o1,3.8,–,–,–,–,–,–,0.013,–,0.0096,0.028,–
CCOC(=O)N1CCN(C(=O)c2c(-c3ccccc3Cl)noc2C)CC1,·,–,–,–,–,–,·,·,·,·,·,·
Cn1nccc1C(=O)OCC(=O)Nc1nc(-c2ccccc2)cs1,-5.3,–,–,–,–,–,–,–,0.022,–,–,–
CCOC(=O)C1=C2NC(=O)c3ccccc3N2C(=O)C1,40,–,–,–,–,–,0.014,0.091,–,0.037,0.069,0.018
CCOC(=O)c1c(C)[nH]c(C)c1C(=O)CSc1nc2ccccc2n1CC,–,–,–,–,–,–,·,·,·,·,·,·
NC(=O)COc1ccccc1/C=C1/SC(=O)N(CC(=O)N2CCc3ccccc3C2)C1=O,-3.4,–,–,–,–,–,–,–,0.023,–,0.016,–
Cc1nn(C(C)C(=O)NCc2ccco2)c(=O)c2nn(-c3ccccc3)c(C)c12 (configuration not stated),·,–,–,–,–,–,·,·,·,·,·,·
COc1ccc(S(=O)(=O)N2CCOC2CNC(=O)C(=O)NCC(C)C)cc1OC (configuration not stated),·,–,–,–,–,–,·,·,·,·,·,·
COc1ccc(-n2ncc3c2CC(C)(C)CC3NC(=O)c2cnc(C)cn2)cc1 (configuration not stated),·,–,–,–,–,–,·,·,·,·,·,·
O=C(OCn1ncc(Cl)c(Cl)c1=O)c1ccc(F)cc1,-4.1,–,–,–,–,–,–,?,0.026,–,?,–
Nc1nc(SCC(=O)Nc2ccc(Cl)cn2)n[nH]1,13,–,–,–,–,–,–,–,–,–,–,–
NC(=O)COC(=O)c1c2c(nc3ccccc13)CCCC2,–,–,–,–,–,–,·,·,·,·,·,·
